Data taken from PubChem BioAssay.
Active and inactive are the calls of the source. Cut-off read from the data, not from the text of the source, unless noted: active = inhibition above about 30%; inactive = the rest.

How the values were obtained:
[1] = HUVEC growth inhibition – cell-based, human, primary screen (AID 575;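 active = viability at or below 30% in both replicate assays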;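 note: 100% = median of untreated cell wells with 0.1% DMSO on each plate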); conditions: HUVEC proliferation, CellTiter-Glo luminescence, 72 h; at 10 µM; stronger effect = lower value
Summary of the method: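 Test system: primary human umbilical vein endothelial cells; medium: endothelial basal medium with 2% FBS plus growth supplements; dosing: 10 µM compound only; times: 72 h treatment at 37 °C; signal: CTG luminescence; read-out: % viability relative to median vehicle-well signal on each plate; control set: vehicle and MePR control wells; plate: 384-well, collagen-coated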

[2] = H69AR cell proliferation blockers – human, duplicate replicates, primary screen (AID 580;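 active = viability at or under a set limit in both replicates, limit being median viability minus 3 SD, cut at about 48% in these data, passing the limit was not always enough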;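 note: 100% = mean luminescence of untreated wells and 0% = no signal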); conditions: H69AR lung tumor cells viability, ATP luminescence, 72 h; at 10 µM; stronger effect = lower value
[3] = MRP1 drug-resistance reversers in H69AR cells – cell-based, doxorubicin co-treatment, pilot screen (AID 601;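 active = viability loss from added drug above about 55%, and viability with drug at most 40%, in both replicates, limit read from the data, passing the limit was not always enough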); conditions: CellTiter-Glo, 72 h, at 10 µM; for differential viability (reversal): stronger effect = higher value
[4] = yeast transport mutant growth inhibition pilot in 384-well plates, post-Golgi transport modulator project (AID 636; in the data active = inhibition above about 31%); conditions: absorbance 615 nm, about 18 h, stronger effect = higher value
[5] = growth suppression of yeast trafficking mutant, preliminary HTS, modulators of trafficking downstream of Golgi apparatus project, 1536-format plate, OD 615 nm (AID 637); conditions: yeast transport mutant growth, absorbance 615 nm, 18 h; stronger effect = higher value
[6] = H69AR cells + 2 uM doxorubicin, measured here: viability with 2 uM doxorubicin, stronger effect = lower value
[7] = H69AR cells, compound alone cytotoxicity

Row | Structure (SMILES) | viability [1] | viability [2] | differential viability (reversal) ([3]; H69AR cells + 2 uM doxorubicin) | viability [3, 6] [%] | viability [3, 7] [%] | inhibition [4] | inhibition [5]
1 | O=C(NCCN1CCCCCC1)c1ccc(N2CCCC2=O)cc1 | 91% (inactive) | 95.9% (inactive) | 3.38% (inactive) | 92.5 | 95.9 | -7.2% (inactive) | 12.5% (inactive)
2 | CN(c1ccccc1)S(=O)(=O)c1cc(C(=O)N2CCN(c3ccccn3)CC2)ccc1Cl | 45.3% (inactive) | 88.5% (inactive) | 10.1% (inactive) | 78.4 | 88.5 | 0.39% (inactive) | 2.22% (inactive)
3 | CCn1c(SCC(=O)NCCc2ccc(Cl)cc2)nnc1-c1cccs1 | 87.7% (inactive) | 98.9% (inactive) | 4.62% (inactive) | 94.3 | 98.9 | 4.03% (inactive) | 3.17% (inactive)
4 | CCC1(CC)C(=O)N(C)C(=O)NC1=NCc1ccccc1 | 110% (inactive) | 93.1% (inactive) | -1.67% (inactive) | 94.7 | 93.1 | -7.07% (inactive) | 3.02% (inactive)
5 | Cc1ccc(-c2ccc(/C=N/n3cnnc3)o2)cc1Cl | 87.2% (inactive) | 101% (inactive) | 4.54% (inactive) | 96.3 | 101 | -2.08% (inactive) | 86.2% (active)
6 | CN(C)CCSc1nnc2sc3ccccc3n12 | 94.2% (inactive) | 92.8% (inactive) | -0.905% (inactive) | 93.7 | 92.8 | -5.92% (inactive) | -5.08% (inactive)
7 | COc1ccc(C(=O)Cn2nnc(-c3cccs3)n2)cc1 | 102% (inactive) | 90.9% (inactive) | 4.98% (inactive) | 85.9 | 90.9 | -6.67% (inactive) | -3.65% (inactive)
8 | CCOc1ncccc1C(=O)Nc1ccc2c(C)cc(=O)oc2c1 | 84.1% (inactive) | 93.5% (inactive) | 1.12% (inactive) | 92.4 | 93.5 | -3.77% (inactive) | 6.51% (inactive)
9 | COc1ccc(N2C(=O)CC(N3CCN(S(=O)(=O)c4c(F)cccc4F)CC3)C2=O)cc1OC (stereo not given) | 107% (inactive) | 103% (inactive) | 8.42% (inactive) | 94.3 | 103 | -2.34% (inactive) | -6.35% (inactive)
10 | c1ccc(-c2nc3nonc3c3nc4ccccc4n23)cc1 | 93.8% (inactive) | 88.8% (inactive) | -1.96% (inactive) | 90.8 | 88.8 | -6.27% (inactive) | 1.9% (inactive)
11 | O=C(O)c1ccc(-n2nnnc2Oc2ccccc2C(=O)N2CCOCC2)cc1 | 108% (inactive) | 102% (inactive) | 16.1% (inactive) | 85.7 | 102 | -1.97% (inactive) | -2.7% (inactive)
12 | COc1ccc(C)cc1-n1nnnc1SCC(=O)NC(=O)NCc1ccco1 | 90.9% (inactive) | 87.3% (inactive) | 9.23% (inactive) | 78.1 | 87.3 | -1.69% (inactive) | 3.17% (inactive)
13 | Cc1ccc(C)c(C(=O)NC2CC(C)(C)NC(C)(C)C2)c1 | 98.5% (inactive) | 86.7% (inactive) | -0.525% (inactive) | 87.3 | 86.7 | -5.71% (inactive) | -6.98% (inactive)
14 | O=C1CCCc2c1nn(-c1ccccc1)[n+]2[O-] | 110% (inactive) | 98.1% (inactive) | 1.57% (inactive) | 96.5 | 98.1 | -5.33% (inactive) | -5.4% (inactive)
15 | Cc1cc(C)n(-c2nc(C)nc3c2cnn3-c2ccccc2)n1 | 87.4% (inactive) | 87.3% (inactive) | -1.5% (inactive) | 88.8 | 87.3 | -3.77% (inactive) | 6.19% (inactive)
16 | CCn1c(Cc2ccccc2)nnc1SCC(=O)Nc1ccc(N2CCOCC2)c(Cl)c1 | 101% (inactive) | 93.8% (inactive) | -8.62% (inactive) | 102 | 93.8 | -4.67% (inactive) | 3.02% (inactive)
17 | Cc1ccc(S(=O)(=O)N(C)CC(=O)NC2CC(C)(C)NC(C)(C)C2)cc1 | 93.1% (inactive) | 96.2% (inactive) | 8.25% (inactive) | 88 | 96.2 | -1.04% (inactive) | 0.32% (inactive)
18 | C=CCC(Nc1ccco1)c1ccccc1 (stereo not given) | 95.8% (inactive) | 102% (inactive) | 14.1% (inactive) | 87.8 | 102 | -3.55% (inactive) | -0.32% (inactive)
19 | O=C(Nc1cc(C(F)(F)F)ccc1Cl)C1CCN(c2nnc(-n3cccc3)s2)CC1 | 80.2% (inactive) | 70.9% (inactive) | 7.64% (inactive) | 63.3 | 70.9 | -6% (inactive) | 2.22% (inactive)
20 | S=c1[nH]ncn1-c1ccccn1 | 81.6% (inactive) | 93.9% (inactive) | -4.69% (inactive) | 98.6 | 93.9 | -5.33% (inactive) | -0.63% (inactive)

Row | Structure (SMILES) | viability [1] | viability [2] | differential viability (reversal) ([3]; H69AR cells + 2 uM doxorubicin) | viability [3, 6] [%] | viability [3, 7] [%] | inhibition [4] | inhibition [5]
21 | COc1ccc(S(=O)(=O)NCc2ccco2)cc1-c1nnc2c3ccccc3c(C)nn12 | 88.1% (inactive) | 83.9% (inactive) | -10.3% (inactive) | 94.2 | 83.9 | -5.92% (inactive) | 7.14% (inactive)
22 | COc1ccc(OC)c(NC(=O)Cc2coc3ccc(C)cc23)c1 | 76.7% (inactive) | 82.1% (inactive) | 3.86% (inactive) | 78.3 | 82.1 | -6.05% (inactive) | 0.48% (inactive)
23 | O=C(NCCN1CCCC1)C1COc2ccccc2O1 (stereo not given) | 105% (inactive) | 95.7% (inactive) | 1.77% (inactive) | 93.9 | 95.7 | -7.14% (inactive) | -3.02% (inactive)
24 | CCCCCCNC(=O)c1c(N)n(/N=C/c2ccco2)c2nc3ccccc3nc12 | 53.7% (inactive) | 78.4% (inactive) | -0.96% (inactive) | 79.4 | 78.4 | -4.4% (inactive) | -0.16% (inactive)
25 | COCCNC(=O)c1ccc(Cl)c(Cl)c1 | 108% (inactive) | 102% (inactive) | 17% (inactive) | 85 | 102 | -3.16% (inactive) | -0.16% (inactive)
26 | COc1ccc(CCNC(=O)c2nc3ncccn3n2)cc1OC | 113% (inactive) | 102% (inactive) | 7.66% (inactive) | 94.5 | 102 | -4.08% (inactive) | 7.78% (inactive)
27 | O=C1CC(Sc2nnc(-c3ccccc3)o2)C(=O)N1c1ccccc1 (stereo not given) | 96.3% (inactive) | 2.27% (active) | -6.77% (inactive) | 9.04 | 2.27 | -6.13% (inactive) | -1.11% (inactive)
28 | Cc1cccc(NC(=O)c2oc3c(c2C)C(=O)CC(C)(C)C3)n1 | 106% (inactive) | 92.3% (inactive) | 9.28% (inactive) | 83 | 92.3 | -6.27% (inactive) | -3.49% (inactive)
29 | COc1ccc(CCNS(=O)(=O)c2ccc3c(c2)OCCO3)cc1 | 109% (inactive) | 103% (inactive) | 10.1% (inactive) | 92.6 | 103 | -0.53% (inactive) | -3.17% (inactive)
30 | Cc1cc2c(c(=O)n1CCN(C)C)C(c1ccncc1)C(C#N)=C(N)O2 (stereo not given) | 103% (inactive) | 103% (inactive) | 0.98% (inactive) | 102 | 103 | -2.37% (inactive) | -6.51% (inactive)
31 | Nc1nc(Nc2ccc(Cl)cc2Cl)nc(C(F)(F)F)n1 | 73.9% (inactive) | 89.8% (inactive) | 11.7% (inactive) | 78 | 89.8 | -5.6% (inactive) | 11.3% (inactive)
32 | CC1(c2ccncc2)Nc2ccccc2-c2nc3ccccc3n21 (stereo not given) | 92.4% (inactive) | 99.2% (inactive) | -2.33% (inactive) | 101 | 99.2 | -1.45% (inactive) | -0.95% (inactive)
33 | COCCCNC(=O)CC(NS(=O)(=O)c1ccc(Cl)cc1)c1ccco1 (stereo not given) | 106% (inactive) | 87.5% (inactive) | 2.94% (inactive) | 84.6 | 87.5 | -0.91% (inactive) | -3.02% (inactive)
34 | CN(C)S(=O)(=O)N1CCN(S(=O)(=O)c2ccc(F)cc2)CC1 | 90.7% (inactive) | 101% (inactive) | 4.42% (inactive) | 96.1 | 101 | 2.8% (inactive) | -2.22% (inactive)
35 | Cc1csc(NC(=O)c2cccc(S(=O)(=O)N3CCCCC3)c2)n1 | 70.6% (inactive) | 87.5% (inactive) | -3.96% (inactive) | 91.5 | 87.5 | -3.51% (inactive) | -9.05% (inactive)
36 | COCC(C)NC(=O)CCS(=O)(=O)c1nc(-c2ccc(OC)cc2)cc(C(F)(F)F)n1 (stereo not given) | 8.82% (active) | 23.7% (active) | -11.7% (inactive) | 35.3 | 23.7 | -7.87% (inactive) | -0.63% (inactive)
37 | CCNc1ccc2c(Cl)cc(=O)oc2c1 | 68.2% (inactive) | 79.8% (inactive) | 5.29% (inactive) | 74.5 | 79.8 | -5.73% (inactive) | -1.59% (inactive)
38 | COc1ccc(OC(C)C(=O)N2CCN(c3ccccn3)CC2)cc1 (stereo not given) | 106% (inactive) | 94.4% (inactive) | 5.04% (inactive) | 89.3 | 94.4 | -3.95% (inactive) | -0.32% (inactive)
39 | CN(c1cccc(NS(=O)(=O)c2cccs2)c1)S(C)(=O)=O | 95.5% (inactive) | 86.8% (inactive) | 2.12% (inactive) | 84.7 | 86.8 | -0.13% (inactive) | 18.1% (inactive)
40 | CCCc1n[nH]c2c1/C(=N/O)CC(c1ccccc1)C2 (stereo not given) | 49.5% (inactive) | 66.1% (inactive) | -14.4% (inactive) | 80.6 | 66.1 | -2.34% (inactive) | 2.86% (inactive)
